Type in all cases: functional
In assay [1] the test system is Enterococcus faecalis. Nature of the assay: Antimicrobial activity against linezolid-resistant Enterococcus faecalis 414 harboring G2576U mutation in peptidyl transferase centre by broth microdilution method. The method, boiled down:
(§1)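 MIC by CLSI broth microdilution for aerobically growing bacteria, in Mueller-Hinton II broth. Test organisms were recent clinical isolates from diverse geographic centers plus laboratory-derived oxazolidinone-resistant mutants. QC strains S. aureus ATCC 29213 and E. faecalis ATCC 29212 were included in each assay set to confirm proper assay performance.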
In general terms: Dilution methods test growth across graded concentrations, often in twofold steps.

The test system of assay [2] is Staphylococcus aureus. In words: Antimicrobial activity against linezolid-resistant Staphylococcus aureus 425 harboring G2447U in peptidyl transferase centre by broth microdilution method. In short, it runs like this: as §1
The test system of assay [3] is Enterococcus faecium. In words: Antimicrobial activity against linezolid-resistant Enterococcus faecium 854 harboring G2576U mutation in peptidyl transferase centre by broth microdilution method. In short, it runs like this:
as §1

The test system of assay [4] is Staphylococcus aureus. Nature of the assay: Antimicrobial activity against linezolid-resistant methicillin-resistant Staphylococcus aureus NRS127 by broth microdilution method. In short, it runs like this: as §1
For assay [5], the system named is Staphylococcus aureus. In words: Antimicrobial activity against linezolid-resistant methicillin-resistant Staphylococcus aureus NRS120 harboring G2576U mutation in peptidyl transferase centre by broth microdilution method.
The test system of the next assay is Mammaliicoccus sciuri. In words: Antimicrobial activity against linezolid-resistant Staphylococcus sciuri by broth microdilution method. In short, it runs like this: as §1
The test system of assay [6] is Staphylococcus aureus. In words: Antimicrobial activity against linezolid-resistant Staphylococcus aureus 004-737X harboring plasmid borne cfr gene by broth microdilution method. In short, it runs like this: as §1
The subject of the next assay is Staphylococcus hominis. In words: Antimicrobial activity against linezolid-resistant Staphylococcus hominis by broth microdilution method. In short, it runs like this: as §1
Assay [7] concerns Staphylococcus aureus. In words: Antimicrobial activity against Staphylococcus aureus 1651 harboring G2576U mutation in peptidyl transferase centre by broth microdilution method. In short, it runs like this: as §1
Assay [8] deals with Staphylococcus aureus. Nature of the assay: Antimicrobial activity against linezolid-resistant Staphylococcus aureus 1652 harboring U2500A mutation in peptidyl transferase centre by broth microdilution method. The method, boiled down: as §1
The test system of assay [9] is Staphylococcus aureus. Nature of the assay: Antimicrobial activity against linezolid-resistant Staphylococcus aureus CM/05 3067 harboring chromosomal cfr gene by broth microdilution method. In short, it runs like this: as §1
For assay [10], the system named is Staphylococcus aureus. In words: Antimicrobial activity against linezolid-resistant methicillin-resistant Staphylococcus aureus NRS121 harboring G2576U mutation in peptidyl transferase centre by broth microdilution method. The method, boiled down: as §1
The test system of assay [11] is Staphylococcus epidermidis. In words: Antimicrobial activity against linezolid-resistant Staphylococcus epidermidis by broth microdilution method. The method, boiled down:
as §1

The test system of assay [12] is Enterococcus faecalis. In words: Antimicrobial activity against linezolid-resistant Enterococcus faecalis 413 harboring G2576U mutation in peptidyl transferase centre by broth microdilution method. In short, it runs like this:
as §1

In assay [13] the test system is Enterococcus faecalis. In words: Antimicrobial activity against linezolid-resistant Enterococcus faecalis by broth microdilution method. The method, boiled down: as §1
Assay [14] concerns Staphylococcus aureus. Nature of the assay: Antimicrobial activity against linezolid-resistant methicillin-resistant Staphylococcus aureus NRS119 harboring G2576U mutation in peptidyl transferase centre by broth microdilution method. In short, it runs like this:
as §1

For assay [15], the system named is Staphylococcus aureus. Nature of the assay: Antimicrobial activity against linezolid-resistant Staphylococcus aureus by broth microdilution method. In short, it runs like this: as §1
Assay [16] deals with Staphylococcus aureus. In words: Antimicrobial activity against linezolid-resistant methicillin-resistant Staphylococcus aureus NRS271 harboring G2576U mutation in peptidyl transferase centre by broth microdilution method. In short, it runs like this:
as §1

Assay [17] relates to Enterococcus faecium. In words: Antimicrobial activity against linezolid-resistant Enterococcus faecium by broth microdilution method. The method, boiled down: as §1
Assay [18] concerns Staphylococcus aureus. Nature of the assay: Antimicrobial activity against linezolid-resistant Staphylococcus aureus 480 harboring G2447U in peptidyl transferase centre by broth microdilution method. In short, it runs like this:
as §1

Assay [19] has as its system Staphylococcus aureus. In words: Antimicrobial activity against linezolid-resistant Staphylococcus aureus 131-6952X harboring plasmid borne cfr gene by broth microdilution method. The method, boiled down: as §1
Assay [20] has as its system Staphylococcus aureus. Nature of the assay: Antimicrobial activity against […] 29213 by broth microdilution method. In short, it runs like this: as §1
In assay [21] the test system is Enterococcus faecalis. In words: Antimicrobial activity against linezolid-resistant Enterococcus faecalis 412 harboring G2576U mutation in peptidyl transferase centre by broth microdilution method. The method, boiled down: as §1
The subject of assay [22] is Enterococcus faecalis. In words: Antimicrobial activity against linezolid-resistant Enterococcus faecalis 411 harboring G2576U mutation in peptidyl transferase centre by broth microdilution method. The method, boiled down:
as §1

For assay [23], the system named is Enterococcus faecalis. In words: Antimicrobial activity against linezolid-resistant Enterococcus faecalis 1172 harboring G2576U mutation in peptidyl transferase centre by broth microdilution method. The method, boiled down:
as §1

Assay [24] concerns Enterococcus faecalis. Nature of the assay: Antimicrobial activity against linezolid-resistant Enterococcus faecalis 3124 harboring G2576U mutation in peptidyl transferase centre by broth microdilution method. The method, boiled down:
as §1

Assay [25] deals with Enterococcus faecalis. Nature of the assay: Antimicrobial activity against linezolid-resistant Enterococcus faecalis 3128 harboring G2576U mutation in peptidyl transferase centre by broth microdilution method. The method, boiled down: as §1

Converted amounts (≈) assume the structure as drawn.

As usually defined, the MIC is the smallest concentration in the dilution series that meets the test's criterion for growth inhibition. Read a low MIC as inhibition by little substance. One may read the MIC50 as the lowest concentration that inhibits either 50% of growth or 50% of the strains tested, depending on the study. What is called MIC90 is an inhibitory concentration at the 90% level, which refers to growth in some studies and to a panel of isolates in others. Higher therefore signals weaker potency. `CC(=O)NC[C@H]1CN(c2ccc(N3CCOCC3)c(F)c2)C(=O)O1` [LINEZOLID]: the minimal inhibitory concentration (MIC) stood at 32 µg/mL (≈ 94.9 µM) in the assay on Enterococcus faecalis [1]; 32 µg/mL (≈ 94.9 µM) in the assay on Staphylococcus aureus [2]; 16 µg/mL (≈ 47.4 µM) against Enterococcus faecium [3]; 8 µg/mL (≈ 23.7 µM) against Staphylococcus aureus [4]; 64 µg/mL (≈ 190 µM) with Staphylococcus aureus [5]; 16 µg/mL (≈ 47.4 µM) with Mammaliicoccus sciuri. Also, the MIC in the assay on Staphylococcus aureus [6] came to 8 µg/mL (≈ 23.7 µM); with Staphylococcus hominis it was 16 µg/mL (≈ 47.4 µM); against Staphylococcus aureus [7], 16 µg/mL (≈ 47.4 µM); against Staphylococcus aureus [8], 32 µg/mL (≈ 94.9 µM); against Staphylococcus aureus [9], 16 µg/mL (≈ 47.4 µM); in the assay on Staphylococcus aureus [10], 64 µg/mL (≈ 190 µM). The minimal inhibitory concentration (MIC) with Enterococcus faecalis [12] is 32 µg/mL (≈ 94.9 µM); in the assay on Staphylococcus aureus [14], 64 µg/mL (≈ 190 µM); against Staphylococcus aureus [16], 32 µg/mL (≈ 94.9 µM); against Staphylococcus aureus [18] it was > 32 µg/mL; against Staphylococcus aureus [19], 32 µg/mL (≈ 94.9 µM). Moreover, the MIC50 in assay [11] was determined as 32 µg/mL (≈ 94.9 µM); in the assay with Enterococcus faecalis [13] it was 32 µg/mL (≈ 94.9 µM); with Staphylococcus aureus [15], 2 µg/mL (≈ 5.93 µM); in the assay on Enterococcus faecium [17], 32 µg/mL (≈ 94.9 µM). Also, the MIC90 in [11] was > 128 µg/mL; in the assay on Enterococcus faecalis [13], 32 µg/mL (≈ 94.9 µM); in the assay on Staphylococcus aureus [15], 16 µg/mL (≈ 47.4 µM); with Enterococcus faecium [17] it was 64 µg/mL (≈ 190 µM).
For the molecule `Cc1onc(-c2ccccc2)c1C(=O)N[C@@H]1C(=O)N2[C@@H]1SC(C)(C)[C@@H]2C(=O)O` [OXACILLIN], the minimum inhibitory concentration (MIC) in the assay with Enterococcus faecalis [1] was 16 µg/mL (≈ 39.9 µM); against Staphylococcus aureus [2], 0.12 µg/mL (≈ 0.299 µM); in the assay with Enterococcus faecium [3], > 32 µg/mL; against Staphylococcus aureus [4], 32 µg/mL (≈ 79.7 µM); with Staphylococcus aureus [20], 0.12 µg/mL (≈ 0.299 µM); against Staphylococcus aureus [6] it was > 2 µg/mL. For the same molecule, the MIC in the assay on Staphylococcus aureus [7] is > 32 µg/mL; in the assay with Staphylococcus aureus [8] it was 32 µg/mL (≈ 79.7 µM); in the assay on Staphylococcus aureus [9], > 32 µg/mL; against Enterococcus faecalis [21] it was 16 µg/mL (≈ 39.9 µM); in the assay on Enterococcus faecalis [22], > 32 µg/mL; in the assay on Enterococcus faecalis [12], > 32 µg/mL. Further, the minimum inhibitory concentration (MIC) against Enterococcus faecalis [23] was 32 µg/mL (≈ 79.7 µM); against Enterococcus faecalis [24], 8 µg/mL (≈ 19.9 µM); in the assay with Staphylococcus aureus [18] it was < 0.03 µg/mL; in the assay with Enterococcus faecalis [25], 2 µg/mL (≈ 4.98 µM); with Staphylococcus aureus [19], > 2 µg/mL.
Consider `CC1(C)S[C@@H]2[C@H](NC(=O)Cc3ccccc3)C(=O)N2[C@H]1C(=O)O` [PENICILLIN G], for which the MIC came out at 1 µg/mL (≈ 2.99 µM) in the assay on Enterococcus faecalis [1]; 1 µg/mL (≈ 2.99 µM) in the assay on Staphylococcus aureus [2]; 16 µg/mL (≈ 47.8 µM) against Staphylococcus aureus [4]; 1 µg/mL (≈ 2.99 µM) against Staphylococcus aureus [20]; 16 µg/mL (≈ 47.8 µM) in the assay on Staphylococcus aureus [7]; 32 µg/mL (≈ 95.7 µM) against Staphylococcus aureus [8]. In addition, the MIC in the assay with Enterococcus faecalis [21] worked out at 2 µg/mL (≈ 5.98 µM); against Enterococcus faecalis [22], 4 µg/mL (≈ 12 µM); with Enterococcus faecalis [12], 4 µg/mL (≈ 12 µM); in the assay with Enterococcus faecalis [23], 4 µg/mL (≈ 12 µM); against Staphylococcus aureus [18], 0.25 µg/mL (≈ 0.748 µM).
Take `Cn1nnc(-c2ccc(-c3ccc(N4C[C@H](CO)OC4=O)cc3F)cn2)n1` [TEDIZOLID]: the minimal inhibitory concentration (MIC) in the assay on Staphylococcus aureus [2] stood at 8 µg/mL (≈ 21.6 µM); against Enterococcus faecium [3] it was 2 µg/mL (≈ 5.4 µM); in the assay with Staphylococcus aureus [4], 1 µg/mL (≈ 2.7 µM); against Staphylococcus aureus [20], 1 µg/mL (≈ 2.7 µM); with Staphylococcus aureus [5] it was 8 µg/mL (≈ 21.6 µM); in the assay on Mammaliicoccus sciuri, 2 µg/mL (≈ 5.4 µM). Also, the MIC in the assay with Staphylococcus aureus [6] amounted to 0.5 µg/mL (≈ 1.35 µM); in the assay with Staphylococcus hominis it was 2 µg/mL (≈ 5.4 µM); with Staphylococcus aureus [7] it was 2 µg/mL (≈ 5.4 µM); against Staphylococcus aureus [8] it was 4 µg/mL (≈ 10.8 µM); against Staphylococcus aureus [9] it was 1 µg/mL (≈ 2.7 µM); with Staphylococcus aureus [10], 4 µg/mL (≈ 10.8 µM). The MIC amounted to 2 µg/mL (≈ 5.4 µM) with Enterococcus faecalis [21]; 2 µg/mL (≈ 5.4 µM) in the assay on Enterococcus faecalis [22]; 4 µg/mL (≈ 10.8 µM) in the assay with Staphylococcus aureus [14]; 2 µg/mL (≈ 5.4 µM) in the assay on Staphylococcus aureus [16]; 16 µg/mL (≈ 43.2 µM) with Staphylococcus aureus [18]; 1 µg/mL (≈ 2.7 µM) against Staphylococcus aureus [19]. For the same molecule, the MIC50 in assay [11] is 4 µg/mL (≈ 10.8 µM); against Enterococcus faecalis [13] it was 4 µg/mL (≈ 10.8 µM); with Staphylococcus aureus [15] it was 0.25 µg/mL (≈ 0.675 µM); against Enterococcus faecium [17], 2 µg/mL (≈ 5.4 µM). In addition, the MIC90 in assay [11] was found to be 8 µg/mL (≈ 21.6 µM); against Enterococcus faecalis [13], 4 µg/mL (≈ 10.8 µM); in the assay with Staphylococcus aureus [15], 2 µg/mL (≈ 5.4 µM); against Enterococcus faecium [17], 4 µg/mL (≈ 10.8 µM).
As for `CN[C@H](CC(C)C)C(=O)N[C@H]1C(=O)N[C@@H](CC(N)=O)C(=O)N[C@H]2C(=O)N[C@H]3C(=O)N[C@H](C(=O)N[C@H](C(=O)O)c4cc(O)cc(O)c4-c4cc3ccc4O)[C@H](O)c3ccc(c(Cl)c3)Oc3cc2cc(c3O[C@@H]2O[C@H](CO)[C@@H](O)[C@H](O)[C@H]2O[C@H]2C[C@](C)(N)[C@H](O)[C@H](C)O2)Oc2ccc(cc2Cl)[C@H]1O` [VANCOMYCIN], the MIC in the assay on Enterococcus faecalis [1] was 32 µg/mL (≈ 22.1 µM); with Enterococcus faecium [3] it was > 32 µg/mL; in the assay with Enterococcus faecalis [21], 1 µg/mL (≈ 0.69 µM); against Enterococcus faecalis [22], 1 µg/mL (≈ 0.69 µM); with Enterococcus faecalis [12], 1 µg/mL (≈ 0.69 µM); against Enterococcus faecalis [23], > 32 µg/mL. Further, the MIC with Enterococcus faecalis [24] and against Enterococcus faecalis [25] was > 32 µg/mL each time.

(Values after ChEMBL document CHEMBL1275567, “In vitro activity of TR-700, the antibacterial moiety of the prodrug TR-701, against linezolid-resistant strains” (2008).)
